# From PubChem BioAssay AID504775 (Broad Institute, 2011)
# Screen size: about 320,000 compounds; about 310 (0.097%) were called active. The full list was thinned out, with actives kept by preference. Unmarked numbers belong to inactive results.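 How the source made its calls: active means mean replicate activation of at least 60% and every replicate at or above 60%; inconclusive means mean or all-replicate condition met, but not both; inactive means mean below 60% and not all replicates reaching 60%.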
# Test: enhancers of HDL lipid transfer via mSR-BI – ldlA[mSR-BI] CHO cells, DiI fluorescence, primary screen (AID 504775);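 further: 0% = median plate neutral-control signal and 100% = twice that signal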
# Conditions: DiI-HDL uptake fluorescence, 3 h, at 12.5 µM, stronger effect = higher value, 100 = double the neutral-control signal
# Outline: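 System: LDL receptor-deficient CHO ldlA cells overexpressing murine SR-BI | Timing: 3 h uptake period with compound, 37 °C | Medium: HEPES-buffered (25 mM, pH 7.4) F12 plus 0.5% BSA | Dosing: Single-point compound dose | Signal: Bottom-read fluorescence, 550/595 nm | Read-out: Retained DiI signal reflecting DiI-HDL uptake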
row,SMILES,activation
1,NS(=O)(=O)c1ccc(CNC(=S)NC(=O)c2ccco2)cc1,304% (active)
2,COc1ccc(NS(=O)(=O)c2ccc(N3CCOCC3)c(NC(=O)/C=C/C(=O)O)c2)cc1,22.2%
3,CN(Cc1ccccc1)C(=O)c1ccc(NC2=NC3CS(=O)(=O)CC3S2)cc1 (stereo not drawn),-2.73%
4,COc1ccc2c(c1)[C@H]1[C@H](CO2)[C@H](c2ccccc2)[C@]2(C)C(=O)Nc3cc(F)c(F)cc3C(=O)N12,-10.6%
5,Cc1ccc(C)c(S(=O)(=O)N(C)c2ccc(OC(=O)C3CCN(C(=O)c4ccc(F)cc4)CC3)cc2)c1,-12.3%
6,CCCN(CCC)S(=O)(=O)c1cc2c(cc1Br)CCN2C(=O)CC,-7.1%
7,Cc1ccc2c(O)c(Cc3ccccc3)c(=O)[nH]c2n1,-7.66%
8,Cc1ccc(Cn2c(C)c3cnn(CC(=O)NCCN4CCOCC4)c(=O)c3c2C)cc1,-22.1%
9,COC(=O)CC(CC(=O)OC)n1cccc1,7.62%
10,COc1cccc2oc(CCc3ccccc3)cc(=O)c12,4.54%
11,C[C@@H]1NS(=O)(=O)c2cc(Cl)ccc2O[C@@H]1c1ccccc1,-33.6%
12,O=C1NC(=O)C(CCc2ccccc2)(c2ccccc2)N1 (stereo not drawn),20.8%
13,COc1cc(/C=C/c2ccc(/C=C/c3cc(OC)c(OC)c(OC)c3)cc2)cc(OC)c1OC,-51.2%
14,O=c1nc(NO)ccn1C1CCCO1 (stereo not drawn),15.7%
15,CC(=NNC(=S)N1CCCCCC1)c1ccccn1,-22.4%
16,CCc1ccccc1NC(=O)CN(C)S(=O)(=O)c1ccc2c(c1)c(=O)n(C)c(=O)n2C,-3.85%
17,NS(=O)(=O)c1ccc(NC(=O)COC(=O)c2ccco2)cc1,-5.86%
18,CCCN(CC(=O)Nc1ccc(C(N)=O)cc1)CC(=O)Nc1ccccc1C,13.5%
19,O=c1oc2ccccc2c(=O)c2ccccc12,23.4%
20,COc1ccc(Br)cc1/C=N/Nc1ccc(S(=O)(=O)Nc2ccccc2C(=O)O)cc1[N+](=O)[O-],16.3%
21,COc1cc(S(=O)(=O)N2CCN(C(=O)C3CC3)CC2)ccc1NC(C)=O,60.7% (active)
22,CCOc1cc(C2C(C(=O)c3ccco3)=C(O)C(=O)N2Cc2ccccc2)ccc1O (stereo not drawn),21.9%
23,CN1C(c2ccc(F)cc2)=CS/C1=C(/C#N)c1nnc2n1-c1ccccc1SC2,-32.2%
24,Oc1ccc(-c2nc3ccccc3nc2-c2ccc(O)cc2O)c(O)c1,-26%
25,O=C(Cc1ccccc1)NNS(=O)(=O)c1ccc([N+](=O)[O-])cc1,-11.7%

row,SMILES,activation
1,CC1=CC(C)(C)Nc2ccc(OC(=O)C(Cc3ccccc3)N3C(=O)C4CCCCC4C3=O)cc21 (stereo not drawn),62.9% (active)
2,COc1ccc(C2NCCCC2c2ccccc2)cc1 (stereo not drawn),-26.9%
3,CCCCNC1(C#N)CCN(Cc2ccccc2)CC1,2.1%
4,COC1=NC2=NCCN2C(OC)=N1,7.98%
5,CC(C)(C)C(=O)Nc1cccc(-c2ccc[nH]2)n1,5.41%
6,Cc1cc(C)c(C=NNc2nc3c([nH]2)c(=O)n(C)c(=O)n3C)c(C)c1,12.4%
7,C#CCOCCOCCOCCNc1nc(N2CCOCC2)nc(N2CCN(C(=O)[C@H](Cc3ccc(O)cc3)n3cc(CCO)nn3)CC2)n1,15.4%
8,C1=C(N2CCOCC2)/C(=C/c2nc3ccccc3[nH]2)CC1,6.52%
9,Oc1cccc(CCc2ccccn2)c1,0.288%
10,CN(C(=O)c1cccc(NC(=O)Cc2ccc(NC(=O)C3CCCN(C(=O)C4CCCC4)C3)cc2)c1)C1CCC1 (stereo not drawn),-86.9%
11,COC[C@@H]1NS(=O)(=O)c2ccc(Br)cc2O[C@H]1c1ccccc1,-5.43%
12,COc1ccc(CCC(=O)Nc2ccc(Cl)c(S(=O)(=O)N3CCOCC3)c2)cc1OC,-60.3%
13,CCCCC(=O)NC(c1ccc(OC)c(OC)c1)c1ccc2cccnc2c1O (stereo not drawn),-3.38%
14,COc1ccc2nc(N3C(=O)C(O)=C(C(=O)c4ccco4)C3c3ccco3)sc2c1 (stereo not drawn),2.11%
15,COc1cccc(CNC(=O)CN(C)S(=O)(=O)c2ccc3c(c2)c(=O)n(C)c(=O)n3C)c1,-3.22%
16,O=S(=O)(O)c1cc2onnc2c2ccccc12,15.5%
17,COc1cc2c(cc1OC)C1C(=O)c3cc(OS(C)(=O)=O)c(OC)cc3C1N(C)C2=O (stereo not drawn),1.01%
18,CCOC(=O)[C@H]1[C@H]2COc3ccc(Cl)cc3[C@@H]2N2C(=O)c3cc(C)ccc3NC(=O)[C@@]12C,5.05%
19,CC1CCC(NC(=O)CN(C)S(=O)(=O)c2ccc3c(c2)c(=O)n(C)c(=O)n3C)CC1 (stereo not drawn),246% (active)
20,CC(C)[C@@H](C(=O)OCC(=O)c1ccc2c(c1)NC(=O)CO2)N1C(=O)c2ccccc2C1=O,1.12%
21,O=c1[nH]c(=S)[nH]c(O)c1/C=C1\C=Nc2ccccc21,12.1%
22,O=C1C(=O)N(c2ccccc2)C(c2ccccc2)C1c1ccccc1 (stereo not drawn),-3.47%
23,O=C1CC(c2ccccc2)C(=O)N2C(=O)CC(c3ccccc3)C(=O)N12 (stereo not drawn),16.5%
24,CCOC(=O)c1c(C)[nH]c(C(=O)OCC(=O)c2ccc(OC)cc2OC)c1C,-45.7%
25,COc1ccc(Cn2cc(CN3CCS(=O)(=O)N(Cc4ccc(-c5cccc(Cl)c5)cc4)C(C)C3=O)nn2)cc1 (stereo not drawn),-34.7%

row,SMILES,activation
1,Cc1csc(NC(=O)C2=COCCO2)n1,11%
2,COc1cc(C(=O)CCc2ccc3c(c2)OCO3)cc(OC)c1OC,-43.2%
3,CN(C)C(=S)N=c1ssc(=S)n1Cc1ccco1,-0.753%
4,O=C(O)c1ccc([N+](=O)[O-])cc1Sc1ccsc1,-7.71%
5,O=S(=O)(Cc1ccc(Cl)cc1Cl)c1ccc(Cl)cc1,-15.8%
6,CCOC(=O)CCC(NC(=O)c1ccc(CNc2nc3cc(C(F)(F)F)ccc3nc2C(=O)OCC)cc1)C(=O)OCC (stereo not drawn),-43.7%
7,COC(=O)C1CC2=C(CC(C)(C)CC2=O)N(c2ccccc2)C1=O (stereo not drawn),15.5%
8,NS(=O)(=O)c1ccc(CCNC(=O)c2ccc(Cl)c(S(=O)(=O)N3CCCCCC3)c2)cc1,-32.8%
9,O=C(NCCc1ccccc1)c1c[nH]c2ccc(F)cc2c1=O,-17.9%
10,FC(F)(F)c1ccc(-c2cccc3c2C2CC3CCN2Cc2ccccc2)cc1 (stereo not drawn),20.1%
11,CC1CN(Cc2ccco2)C(=S)N(c2ccccc2)C1=O (stereo not drawn),33.1%
12,Cc1nc2ccc(N)nc2nc1C,-22.1%
13,C=CCN1C=C(C(=O)c2ccccc2)C(=O)CC1,19.3%
14,Cc1cc(NC(=O)c2cc3ccccc3o2)no1,18.7%
15,CCN1C[C@@H]2[C@@H]3C(=O)N(C)C(=O)[C@@H]3[C@](C)(C1=O)N2C(=O)c1ccccc1,-27.8%
16,COC1C(CO)OC(n2cnc3c(=S)nc(N)[nH]c32)C1O (stereo not drawn),8.65%
17,Cc1nn(-c2ncccn2)c2c1C(=O)CC(C)(C)C2Br (stereo not drawn),-6.98%
18,O=C(NNC(=O)c1ccc2ccccc2c1)c1ccc(Cl)cc1,17.1%
19,CCCCOC(=O)c1[nH]c(C)c(C(=O)OC)c1C,176% (active)
20,COc1ccc(NC(=O)/C(N=Nc2cccc(S(=O)(=O)Nc3ccc(SC(F)F)cc3)c2)=C(\C)O)cc1,19.4%
21,CCc1c(Nc2ccccc2Cl)nc(N)[nH]c1=O,15.3%
22,CC(=O)CSc1nc(CCc2ccccc2)c(C#N)c(=O)[nH]1,11%
23,CC12CCCCC1=CC(=O)CC2 (stereo not drawn),0.111%
24,Cc1ccc(C(=O)O)c(NC=O)c1OCc1ccccc1,19.3%
25,CCC(CC)c1nnc(NC(=O)C2=COCCO2)s1,9.84%

row,SMILES,activation
1,CN(CCc1ccccc1)C(=O)c1cccc(NC(=O)Cc2cccc(NC(=O)C3CCCN(C(=O)C4CCC4)C3)c2)c1 (stereo not drawn),-26.9%
2,COc1cccc(/C=N/Nc2ccc(S(=O)(=O)Nc3ccccc3C(=O)O)cc2[N+](=O)[O-])c1O,4.5%
3,CC(C)Cc1nnc(N)s1,10.1%
4,O=C1/C(=C\c2ccc([N+](=O)[O-])cc2)CS(=O)(=O)C/C1=C/c1ccc([N+](=O)[O-])cc1,-17.7%
5,O=C1CC(C(=O)O)NC(=S)N1 (stereo not drawn),3.49%
6,CCN(CC)CCCC(C)n1c2nc(=O)[nH]c(=O)c-2nc2cc(Cl)ccc21 (stereo not drawn),-9.91%
7,O=C(NNS(=O)(=O)c1ccc(F)cc1)c1ccc([N+](=O)[O-])cc1Cl,4.85%
8,CSCCC(NC(=O)COc1ccccc1)C(=O)N1CCN(c2cccc(C(F)(F)F)c2)CC1 (stereo not drawn),-13.3%
9,O=[N+]([O-])c1ccc(COc2ccccc2CN2CCOCC2)cc1,19.3%
10,OC(COc1ccccc1)CN1CCN(c2cccc(Cl)c2)CC1 (stereo not drawn),-8.42%
11,COC1=CC(=O)OC(c2ccc(OC)cc2)C1 (stereo not drawn),14.1%
12,Cc1ccc(S(=O)(=O)N2CCC(C(=O)N3CCCCCCC3)CC2)cc1,-7.71%
13,CCCCN1CC(COc2ccccc2)Oc2cccc(F)c2S1(=O)=O (stereo not drawn),-3.91%
14,CC(C)=CCc1ccc(O)c(=O)cc1C(C)C,-12.4%
15,O=C(C1=C(O)C(=O)N(Cc2ccccc2)C1c1cccnc1)c1ccco1 (stereo not drawn),66.5% (active)
16,O=C(NN=Cc1ccccc1O)NN=Cc1ccccc1O,-79.8%
17,COc1cccc(-c2sc3ccc(OC)cc3c2-c2ccc(OCCN3CCCCC3)cc2)c1,-2.84%
18,CC1=CC(=NNS(=O)(=O)c2ccc([N+](=O)[O-])cc2)CC(C)(C)C1,27.7%
19,NC(=S)NN=C1CCCC(C(F)(F)F)C1 (stereo not drawn),-74%
20,CC1C(C)N(C(=O)CCl)c2ccccc2N1C(=O)CCl (stereo not drawn),12%
21,COc1ccc(CC(=O)NC(C)c2ccc(Cl)c(Cl)c2)cc1S(=O)(=O)N1CCOCC1 (stereo not drawn),-4.63%
22,CC(C)c1ccc(C=NNc2ccc([N+](=O)[O-])cn2)cc1,2.92%
23,Cc1nc(N)nc(Cl)c1CCC1OCCO1,19.5%
